Laboratory results taken from ChEMBL document CHEMBL3351542, “Nonpeptide small molecule agonist and antagonist original leads for neuropeptide FF1 and FF2 receptors” (J Med Chem, 2014).
Calls of active or inactive are those of the source. The rule behind the calls is not given here. Square brackets hold non-standard residues; d marks the D form. Peptide text beside a SMILES is read from it. NMeF = CN[C@@H](Cc1ccccc1)C(=O)O

Key:
[1] = organism: Homo sapiens; test: Selectivity ratio of Ki for human NPFF1 receptor to Ki for human NPFF2 receptor
[2] = molecular target: T1, Neuropeptide FF receptor 1 (Homo sapiens, UniProt Q9GZQ6); test: Displacement of [3H]NPVF from human NPFF1 receptor expressed in CHO cells after 1 hr by liquid scintillation counting analysis; format: cell-based
[3] = molecular target: T2, Neuropeptide FF receptor 2 (Homo sapiens, UniProt Q9Y5X5); test: Displacement of [3H]EYF from human NPFF2 receptor expressed in CHO cells after 1 hr by liquid scintillation counting analysis; format: cell-based
[4] = molecular target: T2, Neuropeptide FF receptor 2; test: Displacement of [125I]EYF from human NPFF2 receptor expressed in CHO cells after 1 hr by liquid scintillation counting analysis; format: cell-based
How it was run: (§1)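 Competition binding on CHO membranes stably expressing hNPFF1-R ([125I]YVP) or hNPFF2-R ([125I]EYF). Ki reported as mean ± SEM of two to four experiments in duplicate.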

[5] = molecular target: T1, Neuropeptide FF receptor 1; test: Displacement of [125I]YVP from human NPFF1 receptor expressed in CHO cells after 1 hr by liquid scintillation counting analysis; format: cell-based; how it was run: as §1
[6] = organism: Homo sapiens; test: Selectivity for human NPFF2 receptor over human NPFF1 receptor
[7] = organism: Homo sapiens; test: Selectivity ratio of Ki for human NPFF2 receptor to Ki for human NPFF1 receptor
[8] = molecular target: T1, Neuropeptide FF receptor 1; test: Antagonist activity at human NPFF1 receptor expressed in CHO cells assessed as reversal of NPVF-induced inhibition of intracellular cAMP accumulation after 10 mins by liquid scintillation counting analysis relative to control; format: functional, cell-based
[9] = molecular target: T2, Neuropeptide FF receptor 2; test: Antagonist activity at human NPFF2 receptor expressed in CHO cells assessed as reversal of 1DMe-induced inhibition of intracellular cAMP accumulation after 10 mins by liquid scintillation counting analysis relative to control; format: functional, cell-based
[10] = molecular target: T2, Neuropeptide FF receptor 2; test: Agonist activity at human NPFF2 receptor expressed in CHO cells assessed as inhibition of forskolin-induced intracellular cAMP accumulation by liquid scintillation counting analysis; format: functional, cell-based
[11] = molecular target: T1, Neuropeptide FF receptor 1; test: Agonist activity at human NPFF1 receptor expressed in CHO cells assessed as inhibition of forskolin-induced intracellular cAMP accumulation by liquid scintillation counting analysis; format: functional, cell-based
How it was run: (§2)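 Stably transfected CHO cells (200000) seeded overnight, labelled 1 h at 37 °C with [3H]adenine plus 0.1 μM adenine, rinsed in HEPES-Krebs-Ringer pH 7.4. Compound alone added with forskolin (20 μM in the added solution), IBMX and Ro-20 1724; 10 min at 37 °C, stopped with HCl. [3H]cAMP isolated on acid alumina columns, scintillation counted. Duplicates, two to four experiments.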

[12] = molecular target: T2, Neuropeptide FF receptor 2; test: Partial agonist activity at human NPFF2 receptor expressed in CHO cells assessed as inhibition of forskolin-induced intracellular cAMP accumulation at >1 uM by liquid scintillation counting analysis; format: functional, cell-based; how it was run: as §2
[13] = molecular target: T2, Neuropeptide FF receptor 2; test: Antagonist activity at human NPFF2 receptor expressed in CHO cells assessed as reversal of 1DMe-induced inhibition of intracellular cAMP accumulation at 10 to 30 uM after 10 mins by liquid scintillation counting analysis relative to control; format: functional, cell-based
[14] = molecular target: T1, Neuropeptide FF receptor 1; test: Partial agonist activity at human NPFF1 receptor expressed in CHO cells assessed as inhibition of forskolin-induced intracellular cAMP accumulation at >1 uM by liquid scintillation counting analysis; format: functional, cell-based; how it was run: as §2
[15] = molecular target: T1, Neuropeptide FF receptor 1; test: Agonist activity at human NPFF1 receptor expressed in CHO cells assessed as inhibition of forskolin-induced intracellular cAMP accumulation up to 1 uM by liquid scintillation counting analysis; format: functional, cell-based; how it was run: as §2
[16] = molecular target: T2, Neuropeptide FF receptor 2; test: Antagonist activity at human NPFF2 receptor expressed in CHO cells assessed as inhibition of forskolin-induced intracellular cAMP accumulation at 10 to 30 uM after 10 mins by liquid scintillation counting analysis relative to control; format: functional, cell-based
How it was run: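 At hNPFF2 CHO cells, compound alone tested at 10 and 30 μM in the forskolin-stimulated [3H]cAMP accumulation assay (10 min, 37 °C, IBMX and Ro-20 1724 present, alumina column isolation). Read-out is % inhibition of cAMP accumulation.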

[17] = molecular target: T2, Neuropeptide FF receptor 2; test: Agonist activity at human NPFF2 receptor expressed in CHO cells assessed as inhibition of forskolin-induced intracellular cAMP accumulation up to 1 uM by liquid scintillation counting analysis; format: functional, cell-based; how it was run: as §2
[18] = molecular target: T2, Neuropeptide FF receptor 2; test: Agonist activity at human NPFF2 receptor expressed in CHO cells at 10 uM after 60 mins by [35S-GTPgammaS] binding assay relative to control; format: functional, cell-based
How it was run: (§3)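 CHO cell membranes stably expressing hNPFF1-R (1.5 μg protein) or hNPFF2-R (0.7 μg). 60 min at 30 °C in 20 mM HEPES pH 7.4, 20 mM NaCl, 3 mM MgCl2, 0.1% BSA, saponin, GDP 0.1 μM (NPFF1) or 1 μM (NPFF2), 0.066 nM [35S]GTPγS; filtration, scintillation counting. Compound at 10 μM; % stimulation over basal, compared with 1DMe 10 μM. Two–four experiments in duplicate.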

[19] = molecular target: T1, Neuropeptide FF receptor 1; test: Agonist activity at human NPFF1 receptor expressed in CHO cells at 10 uM after 60 mins by [35S-GTPgammaS] binding assay relative to control; format: functional, cell-based; how it was run: as §3

T1 sequence (Q9GZQ6 whole entry): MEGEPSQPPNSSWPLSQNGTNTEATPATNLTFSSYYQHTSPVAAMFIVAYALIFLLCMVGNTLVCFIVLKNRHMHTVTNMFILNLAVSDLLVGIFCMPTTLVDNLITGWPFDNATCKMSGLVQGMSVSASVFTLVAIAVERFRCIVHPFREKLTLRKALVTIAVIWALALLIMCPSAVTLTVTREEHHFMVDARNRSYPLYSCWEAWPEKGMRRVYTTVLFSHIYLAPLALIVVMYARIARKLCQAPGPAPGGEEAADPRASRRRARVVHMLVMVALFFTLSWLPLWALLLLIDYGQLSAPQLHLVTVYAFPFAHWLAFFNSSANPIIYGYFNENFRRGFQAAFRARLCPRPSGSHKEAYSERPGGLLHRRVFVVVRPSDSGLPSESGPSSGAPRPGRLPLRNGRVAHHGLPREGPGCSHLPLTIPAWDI
T2 sequence (Q9Y5X5 whole entry): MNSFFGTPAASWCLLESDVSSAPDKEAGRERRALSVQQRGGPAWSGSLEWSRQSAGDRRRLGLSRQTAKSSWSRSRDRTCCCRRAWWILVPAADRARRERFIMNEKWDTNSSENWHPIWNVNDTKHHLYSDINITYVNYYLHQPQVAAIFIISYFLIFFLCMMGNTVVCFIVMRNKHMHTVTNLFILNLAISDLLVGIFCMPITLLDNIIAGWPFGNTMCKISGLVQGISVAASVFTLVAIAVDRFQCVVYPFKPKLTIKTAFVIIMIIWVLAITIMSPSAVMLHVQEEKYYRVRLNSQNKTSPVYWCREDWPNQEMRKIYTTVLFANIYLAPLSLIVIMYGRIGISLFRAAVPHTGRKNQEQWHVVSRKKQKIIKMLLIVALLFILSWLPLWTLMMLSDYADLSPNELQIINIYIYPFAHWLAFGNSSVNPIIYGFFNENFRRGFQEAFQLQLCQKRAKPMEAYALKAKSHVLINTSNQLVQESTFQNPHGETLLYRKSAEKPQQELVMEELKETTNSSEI

For `N=C(N)NCC(=O)NCC1(Nc2ccccc2)CCN(CC2CCCCC2)CC1`, the Ratio Ki [1] was 5.5, the Ki [2] was 1640 nM and the Ki [3] was 298 nM.

`N=C(N)NCC1(Nc2ccccc2)CCN(Cc2ccccc2)CC1` gave a Ki [4] of 6620 nM and a Ki [5] of 1880 nM.

With `CC(C)C[C@H](NC(=O)[C@H](Cc1ccccc1)NC(=O)[C@H](C)NC(=O)[C@H](CCC(N)=O)NC(=O)[C@@H](N)CO)C(=O)N[C@@H](Cc1ccccc1)C(=O)N[C@@H](CCC(N)=O)C(=O)N1CCC[C@H]1C(=O)N[C@@H](CCC(N)=O)C(=O)N[C@@H](CCCNC(=N)N)C(=O)N[C@@H](Cc1ccccc1)C(N)=O` the Selectivity ratio [6] was 10.7.

In the case of `N=C(N)NCC(=O)NCC1(CCc2ccccc2)CCN(Cc2ccccc2)CC1`, the Ratio Ki [7] is reported as 3, the Ki [2] is reported as 151 nM and the Ki [3] is reported as 465 nM.

Work on `N=C(N)NCC(=O)NCC1(Nc2ccccc2)CCN(Cc2cccc3ccccc23)CC1` yielded a Ratio Ki [1] of 4.2, a Ki [2] of 538 nM and a Ki [3] of 129 nM.

With `N=C(N)NCCNC(=O)C1(Nc2ccccc2)CCN(Cc2ccccc2)CC1` the Activity [8] was “Dose-dependent effect”, the EC50 [8] was 3520 nM and the Emax [8] was 68%. The Ki [2] was 81 nM and the Ki [3] was 1430 nM.

For `N=C(N)NCC(=O)NCC1(Cc2cccc3ccccc23)CCN(Cc2ccccc2)CC1`, the Activity [8] was “Dose-dependent effect”, the EC50 [8] was 2600 nM and the Emax [8] was 56.2%. For the same molecule, the Ki [2] was 112 nM, the Ki [3] was 30 nM and the EC50 [9] was 645 nM. For the same molecule, the Emax [9] was 22%.

For `CN1CCC(CNC(=N)N)(Nc2ccccc2)CC1`, the Ki [4] was > 5000 nM and the Ki [5] was > 5000 nM.

`N=C(N)NCC(=O)NCC1(c2ccccc2)CCN(Cc2ccccc2)CC1` showed a Ratio Ki [7] of 6.9, a Ki [2] of 511 nM and a Ki [3] of 3500 nM.

In the case of `N=C(N)NCC(=O)NCC1(Cc2ccccc2)CCN(Cc2ccccc2)CC1`, the EC50 [10] is reported as > 1000 nM, the Ki [2] is reported as 417 nM and the Ki [3] is reported as 84 nM.

For `N=C(N)NCC(=O)NCC1(Nc2ccccc2)CCN(CCc2ccccc2)CC1`, the Ratio Ki [1] was 3.2, the Ki [2] was 1060 nM and the Ki [3] was 330 nM.

For `CN1CCC(CNC(=O)[C@@H](N)CCCNC(=N)N)(Nc2ccccc2)CC1`, the Ki [4] was > 5000 nM and the Ki [5] was > 5000 nM.

Molecule “H-SLNFEELKDWGPKNVIKMSTPAVNKMPHSFANLPLRF-NH2” has a Selectivity ratio [6] of 1.2.

In the case of `N=C(N)NCC(=O)NCC1(Nc2cccc3ccccc23)CCN(Cc2ccccc2)CC1`, the EC50 [11] is reported as > 10000 nM, the Ki [2] is reported as 94 nM and the Ki [3] is reported as 309 nM.

`N=C(N)NCC(=O)NCC1(Cc2ccc3ccccc3c2)CCN(Cc2ccccc2)CC1` was tested, and the Ratio Ki [1] was 1.5, the Ki [2] was 316 nM and the Ki [3] was 205 nM.

For `COC(=O)c1ccc(CN2CCC(CNC(=O)CNC(=N)N)(Nc3ccccc3)CC2)cc1`, the Ratio Ki [7] was 4.5, the Ki [2] was 340 nM and the Ki [3] was 1510 nM.

For `CC(C)C[C@H](NC(=O)[C@H](N)Cc1ccc(O)cc1)C(=O)N(C)[C@@H](Cc1ccccc1)C(=O)N[C@@H](CCC(N)=O)C(=O)N1CCC[C@H]1C(=O)N[C@@H](CCC(N)=O)C(=O)N[C@@H](CCCNC(=N)N)C(=O)N[C@@H](Cc1ccccc1)C(N)=O` (H-[dY]L[NMeF]QPQRF-NH2), the Ki ([5]; cho) was 4 nM.

`N=C(N)NCC1(Nc2ccccc2)CCN(CCc2ccccc2)CC1` showed a Ki [4] of 2770 nM and a Ki [5] of 2960 nM.

Work on `N=C(N)NCC(=O)NCC1(Cc2ccc(-c3ccccc3)cc2)CCN(Cc2ccccc2)CC1` yielded a Ratio Ki [7] of 3, a Ki [2] of 296 nM and a Ki [3] of 910 nM.

For `N=C(N)NCC(=O)NCC1(Nc2ccccc2)CCN(Cc2ccc(Br)cc2)CC1`, the Ratio Ki [7] was 4, the Ki [2] was 112 nM and the Ki [3] was 454 nM.

With `N=C(N)NCC(=O)NCC1(Nc2ccccc2)CCN(Cc2ccccc2)CC1` the Activity [12] was “inactive”, the EC50 [8] was 22000 nM and the Emax [8] was 83%. The inhibition [13] was “Active”, the Activity [14] was “inactive” and the Activity [15] was “Active”. It also gave an Emax [16] of 20%, a Ki [2] of 319 nM and a Ki [3] of 405 nM. The Activity [17] was “Active”.

`N=C(N)NCCC(=O)NCC1(Nc2ccccc2)CCN(Cc2ccccc2)CC1` showed a Ratio Ki [7] of 6, a Ki [2] of 441 nM and a Ki [3] of 2910 nM.

With `N=C(N)NCCC[C@H](N)C(=O)NCC1(Nc2ccccc2)CCN(CCc2ccccc2)CC1` the Ki [4] was 1690 nM and the Ki [5] was 2910 nM.

For `N=C(N)NCC(=O)NCC1(Nc2ccccc2)CCNCC1`, the Ki [2] was 15100 nM and the Ki [3] was 2760 nM.

`N=C(N)NCC(=O)NCC1(Nc2ccccc2)CCN(Cc2ccc3ccccc3c2)CC1` was tested, and the Ratio Ki [7] was 3.6, the Ki [2] was 141 nM and the Ki [3] was 504 nM.

With `COc1cc(NC2(CNC(=O)CNC(=N)N)CCN(Cc3ccccc3)CC2)cc(OC)c1` the EC50 [11] was > 10000 nM, the Ki [2] was 114 nM and the Ki [3] was 987 nM.

`N=C(N)NCC(=O)NCC1(Cc2ccc(Cl)c(Cl)c2)CCN(Cc2ccccc2)CC1` was tested, and the Ratio Ki [1] was 5.3, the Ki [2] was 432 nM and the Ki [3] was 82 nM.

H-AGEGLSSPFWSLAAPQRF-NH2 gave a Selectivity ratio [6] of 10.1.

For `N=C(N)NCC(=O)NCC1(Nc2ccc(Cl)c(Cl)c2)CCN(Cc2ccccc2)CC1`, the Ratio Ki [7] was 2.1, the Ki [2] was 191 nM and the Ki [3] was 409 nM.

In the case of `N=C(N)NCCC[C@H](N)C(=O)NCC1(Nc2ccccc2)CCN(Cc2ccccc2)CC1`, the Ki [4] is reported as 1050 nM, the Ki [5] is reported as 487 nM and the Emax [18] is reported as 184%. The Emax [19] was 36%.

`N=C(N)NCCC[C@H](N)C(=O)NCC1(Nc2ccccc2)CCN(Cc2ccc3ccccc3c2)CC1` gave a Ki [4] of 304 nM, a Ki [5] of 479 nM and a Ratio Ki [1] of 1.6.

For `COc1cccc(NC2(CNC(=O)CNC(=N)N)CCN(Cc3ccccc3)CC2)c1`, the Ratio Ki [7] was 4.4, the Ki [2] was 201 nM and the Ki [3] was 884 nM.

With `N=C(N)NCCC[C@H](N)C(=O)NCC1CCN(Cc2ccccc2)CC1` the Ki [4] was 7580 nM and the Ki [5] was > 5000 nM.
